# Measurements reported in ChEMBL document CHEMBL3407395, “Synthesis, characterization, and optimization for in vivo delivery of a nonselective isopeptidase inhibitor as new antineoplastic agent” (J Med Chem, 2015).
# pIC50: −log10 of the molar value. Calls of active or inactive are those of the source. The rule behind the calls is not given here.
# Assays:
# [1] = Cytotoxicity against human U87MG cells after 48 hrs by resazurin assay; type: functional, cell-based, U-87MG ATCC; settings: U-87 MG
# Procedure, shortened: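 U87MG glioblastoma cells treated with compounds; viability read by resazurin 48 h after treatment. IC50 from triplicate experiments, reported as mean and s.d.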
# A549 [2] = assay: Induction of cell death in human A549 cells assessed as accumulation of poly-ubiquitinated proteins at 1 to 5 uM after 24 hrs by immunoblot assay; type: functional, cell-based
# [3] = molecular target: T1, Ubiquitin carboxyl-terminal hydrolase isozyme L5 (Homo sapiens, UniProt Q9Y5K5); assay: Inhibition of GST-tagged UCHL5 (unknown origin) using Ub-AMC as substrate preincubated for 30 mins before substrate addition measured after 60 mins by fluorescence assay
# T1 sequence (Q9Y5K5 whole entry): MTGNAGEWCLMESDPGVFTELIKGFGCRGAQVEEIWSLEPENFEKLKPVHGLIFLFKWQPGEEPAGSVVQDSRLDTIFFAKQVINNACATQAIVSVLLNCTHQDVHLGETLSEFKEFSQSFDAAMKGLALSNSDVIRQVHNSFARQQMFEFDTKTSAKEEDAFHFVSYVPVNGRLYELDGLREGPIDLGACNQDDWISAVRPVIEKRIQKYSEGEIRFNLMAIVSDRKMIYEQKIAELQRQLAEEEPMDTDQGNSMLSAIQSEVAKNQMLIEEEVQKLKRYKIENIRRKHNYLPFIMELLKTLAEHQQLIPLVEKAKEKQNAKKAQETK
# Procedure, shortened: (§1)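 Purified isopeptidase activity was measured with ubiquitin-AMC as fluorogenic substrate; IC50 was derived from inhibition.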
# [4] = molecular target: T2, Ubiquitin carboxyl-terminal hydrolase 2 (Homo sapiens, UniProt O75604); assay: Inhibition of USP2 catalytic domain (unknown origin) expressed in bacteria using Ub-AMC as substrate preincubated for 30 mins before substrate addition measured after 60 mins by fluorescence assay; procedure, shortened: as §1
# T2 sequence (O75604 whole entry): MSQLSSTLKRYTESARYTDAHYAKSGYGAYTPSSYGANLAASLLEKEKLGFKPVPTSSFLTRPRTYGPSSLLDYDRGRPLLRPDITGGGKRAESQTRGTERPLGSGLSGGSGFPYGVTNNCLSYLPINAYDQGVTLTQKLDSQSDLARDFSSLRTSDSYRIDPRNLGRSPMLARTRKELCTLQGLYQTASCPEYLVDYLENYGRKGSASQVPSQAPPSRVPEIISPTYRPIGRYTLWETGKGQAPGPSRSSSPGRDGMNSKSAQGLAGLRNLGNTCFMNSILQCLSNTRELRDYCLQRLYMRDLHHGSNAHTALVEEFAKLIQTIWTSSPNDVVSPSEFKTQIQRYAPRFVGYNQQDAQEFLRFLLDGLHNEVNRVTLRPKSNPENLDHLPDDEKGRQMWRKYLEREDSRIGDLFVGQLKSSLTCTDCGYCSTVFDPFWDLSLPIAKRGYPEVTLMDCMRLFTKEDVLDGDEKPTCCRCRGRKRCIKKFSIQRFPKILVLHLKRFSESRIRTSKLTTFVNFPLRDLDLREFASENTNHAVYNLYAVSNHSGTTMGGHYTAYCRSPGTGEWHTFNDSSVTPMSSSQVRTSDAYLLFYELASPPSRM
# [5] = molecular target: T3, Ubl carboxyl-terminal hydrolase 18 (Homo sapiens, UniProt Q9UMW8); assay: Inhibition of recombinant human USP18 (16 to 372 aa) expressed in Sf9 cells using ISG15-AMC as substrate preincubated for 30 mins before substrate addition measured after 60 mins by fluorescence assay
# T3 sequence (Q9UMW8 whole entry): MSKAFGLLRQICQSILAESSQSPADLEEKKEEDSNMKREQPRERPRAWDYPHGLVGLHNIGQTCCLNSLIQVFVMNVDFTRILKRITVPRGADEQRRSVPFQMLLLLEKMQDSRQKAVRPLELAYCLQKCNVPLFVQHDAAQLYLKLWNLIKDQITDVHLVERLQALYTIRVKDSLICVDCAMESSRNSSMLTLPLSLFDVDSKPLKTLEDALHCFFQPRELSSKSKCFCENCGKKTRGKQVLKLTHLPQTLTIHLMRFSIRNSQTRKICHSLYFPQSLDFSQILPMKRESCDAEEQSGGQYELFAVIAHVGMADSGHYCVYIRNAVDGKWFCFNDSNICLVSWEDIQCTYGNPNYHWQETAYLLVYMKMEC
# [6] = molecular target: Ubiquitin carboxyl-terminal hydrolase isozyme L1 (Homo sapiens) (UniProt P09936); assay: Inhibition of GST-tagged recombinant full-length UCHL1 (unknown origin) expressed in bacteria using Ub-AMC as substrate preincubated for 30 mins before substrate addition measured after 60 mins by fluorescence assay; procedure, shortened: as §1
# [7] = molecular target: T4, Ubl carboxyl-terminal hydrolase 18 (Homo sapiens) (UniProt Q9UMW8); assay: Inhibition of USP18 (unknown origin) expressed in human A549 cells coexpressing ISG15-GFP assessed as reduction in free GFP at 1 to 5 uM after 24 hrs by immunoblot assay; type: cell-based
# T4 sequence (whole entry): T3 sequence (Q9UMW8 whole entry)
# A549 [8] = assay: Induction of cell death in human A549 cells assessed as stabilization of p53 at 1 to 5 uM after 24 hrs by immunoblot assay; type: functional, cell-based
# U-87 MG [9] = assay: Induction of necrosis in human U87MG cells at 0.6 to 10 uM after 24 hrs by trypan blue assay; type: functional, cell-based; settings: U-87MG ATCC
# Procedure, shortened: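 U87MG cells treated 24 h at the indicated concentrations. Death scored as percent trypan blue-positive cells. Caspase activity measured in parallel with a rhodamine 110 bis-(N-Z-DEVD amide) fluorogenic substrate and read in relative fluorescence units.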
# A549 [10] = assay: Induction of cell death in human A549 cells assessed as accumulation of Noxa at 0.025 to 0.1 uM after 24 hrs by immunoblot assay; type: functional, cell-based
# [11] = molecular target: T4, Ubl carboxyl-terminal hydrolase 18 (Homo sapiens); assay: Inhibition of USP18 (unknown origin) expressed in human A549 cells coexpressing ISG15-GFP assessed as reduction in free GFP at 25 to 100 nM after 24 hrs by immunoblot assay
# A549 [12] = assay: Induction of cell death in human A549 cells assessed as stabilization of p53 at 0.025 to 0.5 uM after 24 hrs by immunoblot assay; type: functional, cell-based
# A549 [13] = assay: Induction of cell death in human A549 cells assessed as accumulation of poly-ubiquitinated proteins at 0.025 to 0.5 uM after 24 hrs by immunoblot assay; type: functional, cell-based
# U-87MG ATCC = assay: Induction of cell death in human U87MG cells at 4.2 to 18.4 uM after 24 hrs by trypan blue assay in presence of zVAD-fmk; type: functional, cell-based
# T98G [14] = assay: Induction of apoptosis in human T98G cells assessed as caspase activation at 0.6 to 10 uM after 24 hrs by rhodamine-based fluorescence assay; type: functional, cell-based
# Procedure, shortened: (§2)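 U87MG or T98G cells exposed 24 h to the listed concentrations. Caspase activity was read as relative fluorescence units from the rhodamine 110 bis-(N-Z-L-aspartyl-L-glutamyl-L-valyl-aspartic acid amide) fluorogenic substrate.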
# T98G [15] = assay: Induction of necrosis in human T98G cells at 0.6 to 10 uM after 24 hrs by trypan blue assay; type: functional, cell-based
# Procedure, shortened: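 T98G cells exposed 24 h to the listed concentrations. Cell death was scored as percent of trypan blue-positive cells.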
# U-87 MG [16] = assay: Induction of apoptosis in human U87MG cells assessed as caspase activation at 0.6 to 10 uM after 24 hrs by rhodamine-based fluorescence assay; type: functional, cell-based; settings: U-87MG ATCC; procedure, shortened: as §2
# Ubiquitin carboxyl-terminal hydrolase isozyme L1 (Homo sapiens), sequence (P09936 whole entry, looked up): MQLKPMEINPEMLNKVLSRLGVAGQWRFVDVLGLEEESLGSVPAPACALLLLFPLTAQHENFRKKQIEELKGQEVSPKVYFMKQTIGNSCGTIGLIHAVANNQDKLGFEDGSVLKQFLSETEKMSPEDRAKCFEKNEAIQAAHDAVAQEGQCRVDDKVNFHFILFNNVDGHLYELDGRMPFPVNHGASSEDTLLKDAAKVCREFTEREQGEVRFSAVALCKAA
SMILES,pIC50 [1],also measured
O=C1/C(=C/c2ccc(O)cc2)CS(=O)(=O)C/C1=C\c1ccc(O)cc1,5.17,–
CCOC(=O)C1C/C(=C\c2ccc([N+](=O)[O-])cc2)C(=O)/C(=C/c2ccc([N+](=O)[O-])cc2)C1 (stereo not drawn),5.61,–
O=C1/C(=C/c2ccc([N+](=O)[O-])cc2)CC2(C/C1=C\c1ccc([N+](=O)[O-])cc1)OCCO2,4.81,–
O=C1/C(=C/c2ccc(F)cc2)CS(=O)(=O)C/C1=C\c1ccc(F)cc1,5.66,–
O=C1/C(=C/c2ccc([N+](=O)[O-])cc2)CS(=O)(=O)C/C1=C\c1ccc([N+](=O)[O-])cc1,6.11,Activity (A549 [2]): Active; pIC50 [3]: 4.87; pIC50 [4]: 4.49; pIC50 [5]: 4.48; inhibition [6]: inactive; inhibition [7]: Active; Activity (A549 [8]): Active; Activity (U-87 MG [9]): Active
O=C1/C(=C/c2ccc(O)cc2)CS(=O)(=O)C/C1=C\c1ccc([N+](=O)[O-])cc1,5.66,–
O=C1/C(=C/c2ccc([N+](=O)[O-])cc2)C[S+]([O-])C/C1=C\c1ccc([N+](=O)[O-])cc1 (stereo not drawn),5.75,Activity (U-87 MG [9]): Active
O=C1/C(=C/c2ccc(Oc3ccccc3)cc2)CS(=O)(=O)C/C1=C\c1ccc(Oc2ccccc2)cc1,5.53,–
CC(C)C[C@H](NC(=O)[C@H](Cc1ccccc1)NC(=O)c1cnccn1)B(O)O,–,Activity (A549 [10]): Active; inhibition [11]: inactive; Activity (A549 [12]): Active; Activity (A549 [13]): Active
COc1ccc(/C=C2\CS(=O)(=O)C/C(=C\c3ccc(OC)c([N+](=O)[O-])c3)C2=O)cc1[N+](=O)[O-],5.94,–
O=C1/C(=C/c2cccc([N+](=O)[O-])c2)CS(=O)(=O)C/C1=C\c1cccc([N+](=O)[O-])c1,6.12,–
O=C1/C(=C/c2ccc([N+](=O)[O-])cc2)CSC/C1=C\c1ccc([N+](=O)[O-])cc1,4.94,–
Cc1ccc(/C=C2\CS(=O)(=O)C/C(=C\c3ccc([N+](=O)[O-])cc3)C2=O)cc1,5.86,–
O=C1/C(=C/c2ccc([N+](=O)[O-])cc2)CNC/C1=C\c1ccc([N+](=O)[O-])cc1,5.15,–
O=C1/C(=C/c2ccccc2)CS(=O)(=O)C/C1=C\c1ccccc1,5.29,–
Cc1ccc(/C=C2\CS(=O)(=O)C/C(=C\c3ccc(C)cc3)C2=O)cc1,5.32,Activity (U-87MG ATCC): Active; Activity (U-87 MG [9]): Active; Activity (T98G [14]): Active; Activity (T98G [15]): Active; Activity (U-87 MG [16]): Active
COc1ccc(/C=C2\CS(=O)(=O)C/C(=C\c3ccc(OC)cc3)C2=O)cc1,5.45,–
O=C1/C(=C/c2ccc([N+](=O)[O-])cc2)COC/C1=C\c1ccc([N+](=O)[O-])cc1,4.30,–
N#Cc1ccc(/C=C2\CS(=O)(=O)C/C(=C\c3ccc(C#N)cc3)C2=O)cc1,5.87,–
COc1ccc(/C=C2\CS(=O)(=O)C/C(=C\c3ccc([N+](=O)[O-])cc3)C2=O)cc1,5.68,–
O=C1/C(=C/c2ccc([N+](=O)[O-])cc2)CCC/C1=C\c1ccc([N+](=O)[O-])cc1,4.56,–
